Results reported in ChEMBL document CHEMBL4359877, “Identification of benzothiazinones containing an oxime functional moiety as new anti-tuberculosis agents” (Eur J Med Chem, 2019).
pIC50: −log10 of the molar value.

Legend:
[1] = system: Mycobacterium tuberculosis; test: Antimycobacterial activity against Mycobacterium tuberculosis H37Rv ATCC 27294 assessed as reduction in bacterial cell growth incubated for 7 days by microplate alamar blue assay; type: functional; settings: H37Rv ATCC 27294, 168 h
Outline: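 MABA: H37Rv or clinical MDR isolates (resistant to INH and RFP, Beijing Chest Hospital patients) grown to late log phase in 7H9 with glycerol, Tween 80 and ADC, washed, filtered and frozen. Two-fold compound dilutions with 2 × 10⁵ CFU per well, 37 °C; Alamar blue plus Tween 80 added on day 7, fluorescence (ex 530/em 590) read after 16–24 h. MIC = lowest concentration giving ≥90% fluorescence reduction versus mean of bacterium-only controls; RIF and INH as positive controls.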

[2] = Cytotoxicity against African green monkey Vero cells assessed as reduction in cell viability; type: cell-based; settings: chlorocebus sabaeus
[3] = Half life in ICR mouse at 25 mg/kg, po measured upto 24 hrs by HPLC analysis; type: ADME, organism-based; settings: in vivo
Outline: (§1)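 Female SPF ICR mice, 18–22 g, fasted overnight, 3 per group; single oral dose 25 mg/kg as suspension in 0.5% CMC. Jugular vein blood drawn at 0.25, 0.5, 1, 2, 4, 6, 8 and 24 h; serum deproteinised with acetonitrile, dried, redissolved and quantified by HPLC. AUC, t1/2, Cmax and Tmax taken directly from concentration–time data.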

[4] = Tmax in ICR mouse at 25 mg/kg, po measured upto 24 hrs by HPLC analysis; type: ADME, organism-based; settings: in vivo; outline: as §1
[5] = Cmax in ICR mouse at 25 mg/kg, po measured upto 24 hrs by HPLC analysis; type: ADME, organism-based; set-up: dose 25 mg/kg, route oral; settings: in vivo; outline: as §1
[6] = AUC (0 to infinity) in ICR mouse at 25 mg/kg, po measured upto 24 hrs by HPLC analysis; type: ADME, organism-based; set-up: dose 25 mg/kg, time infinity, route oral; settings: in vivo; outline: as §1
[7] = MRT in ICR mouse at 25 mg/kg, po measured upto 24 hrs by HPLC analysis; type: ADME, organism-based; settings: in vivo; outline: as §1
[8] = system: Mycobacterium tuberculosis; test: Antituberculosis activity against Mycobacterium tuberculosis H37Rv infected in BALB/C mouse assessed as colony forming unit in lungs at 25 mg/kg, po administered once daily via gavage for 5 days per week for 3 weeks starting from 10 days post-infection (reference value: 6.44 +/- 0.34); type: functional
[9] = system: Mycobacterium tuberculosis; test: Antimycobacterial activity against Mycobacterium tuberculosis H37Rv assessed as reduction in bacterial cell growth at 32 ug/ml by Low-oxygen recovery assay; type: functional
[10] = system: Mycobacterium tuberculosis; test: Antimycobacterial activity against Mycobacterium tuberculosis H37Rv assessed as reduction in bacterial cell growth by Low-oxygen recovery assay; type: functional
CYP1A2 = target: T1, CYP1A2 (Homo sapiens, UniProt P05177); test: (§2) Inhibition of CYP1A2 (unknown origin); type: ADME
T1 sequence (P05177 whole entry): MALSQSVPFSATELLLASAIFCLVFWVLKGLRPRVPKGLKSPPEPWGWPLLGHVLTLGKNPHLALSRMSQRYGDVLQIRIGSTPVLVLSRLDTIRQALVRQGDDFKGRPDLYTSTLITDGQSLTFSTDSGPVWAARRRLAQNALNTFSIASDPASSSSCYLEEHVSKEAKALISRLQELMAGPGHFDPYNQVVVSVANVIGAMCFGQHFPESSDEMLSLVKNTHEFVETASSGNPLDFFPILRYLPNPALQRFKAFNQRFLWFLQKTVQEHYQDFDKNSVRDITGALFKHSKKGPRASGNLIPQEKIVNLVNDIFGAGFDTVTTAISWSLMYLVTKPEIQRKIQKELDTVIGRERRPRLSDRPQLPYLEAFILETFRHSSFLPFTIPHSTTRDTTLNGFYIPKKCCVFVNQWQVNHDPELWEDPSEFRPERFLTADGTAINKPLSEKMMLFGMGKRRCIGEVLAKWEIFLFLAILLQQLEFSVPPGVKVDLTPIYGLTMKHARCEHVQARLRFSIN

CYP2D6 = CYP2D6 (Homo sapiens, UniProt P10635); test: (§3) Inhibition of CYP2D6 (unknown origin); type: ADME
CYP2D6, sequence (P10635 whole entry): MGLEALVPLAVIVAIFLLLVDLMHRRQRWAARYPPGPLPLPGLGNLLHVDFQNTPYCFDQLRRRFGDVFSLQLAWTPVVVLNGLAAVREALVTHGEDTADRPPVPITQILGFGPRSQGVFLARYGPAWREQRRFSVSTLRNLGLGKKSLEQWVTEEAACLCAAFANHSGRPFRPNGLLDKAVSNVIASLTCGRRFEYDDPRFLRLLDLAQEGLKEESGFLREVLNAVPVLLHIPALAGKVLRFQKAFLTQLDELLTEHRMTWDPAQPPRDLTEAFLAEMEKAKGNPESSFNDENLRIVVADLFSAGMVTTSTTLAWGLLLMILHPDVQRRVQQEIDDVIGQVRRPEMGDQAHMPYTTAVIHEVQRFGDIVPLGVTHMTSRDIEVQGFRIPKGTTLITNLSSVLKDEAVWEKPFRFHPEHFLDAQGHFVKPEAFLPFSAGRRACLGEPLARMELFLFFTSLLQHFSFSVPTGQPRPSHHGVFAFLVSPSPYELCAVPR

CYP3A4 = CYP3A4 (Homo sapiens, UniProt P08684); test: (§4) Inhibition of CYP3A4 (unknown origin); type: ADME
CYP3A4, sequence (P08684 whole entry): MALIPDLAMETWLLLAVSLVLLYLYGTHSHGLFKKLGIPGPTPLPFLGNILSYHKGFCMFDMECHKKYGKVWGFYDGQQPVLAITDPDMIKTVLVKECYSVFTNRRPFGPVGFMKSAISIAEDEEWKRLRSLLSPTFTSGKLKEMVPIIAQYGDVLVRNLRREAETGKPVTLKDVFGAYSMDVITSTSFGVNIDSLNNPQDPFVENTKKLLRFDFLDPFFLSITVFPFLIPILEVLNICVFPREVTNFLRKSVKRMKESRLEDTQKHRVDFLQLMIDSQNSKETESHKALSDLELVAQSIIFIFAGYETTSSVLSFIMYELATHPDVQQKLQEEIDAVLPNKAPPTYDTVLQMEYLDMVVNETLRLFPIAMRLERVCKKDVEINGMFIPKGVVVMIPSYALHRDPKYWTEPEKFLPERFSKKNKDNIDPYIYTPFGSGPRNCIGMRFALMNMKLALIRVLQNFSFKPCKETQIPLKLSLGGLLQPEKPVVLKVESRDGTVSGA

CYP2C9 = CYP2C9 (Homo sapiens, UniProt P11712); test: (§5) Inhibition of CYP2C9 (unknown origin); type: ADME
CYP2C9, sequence (P11712 whole entry): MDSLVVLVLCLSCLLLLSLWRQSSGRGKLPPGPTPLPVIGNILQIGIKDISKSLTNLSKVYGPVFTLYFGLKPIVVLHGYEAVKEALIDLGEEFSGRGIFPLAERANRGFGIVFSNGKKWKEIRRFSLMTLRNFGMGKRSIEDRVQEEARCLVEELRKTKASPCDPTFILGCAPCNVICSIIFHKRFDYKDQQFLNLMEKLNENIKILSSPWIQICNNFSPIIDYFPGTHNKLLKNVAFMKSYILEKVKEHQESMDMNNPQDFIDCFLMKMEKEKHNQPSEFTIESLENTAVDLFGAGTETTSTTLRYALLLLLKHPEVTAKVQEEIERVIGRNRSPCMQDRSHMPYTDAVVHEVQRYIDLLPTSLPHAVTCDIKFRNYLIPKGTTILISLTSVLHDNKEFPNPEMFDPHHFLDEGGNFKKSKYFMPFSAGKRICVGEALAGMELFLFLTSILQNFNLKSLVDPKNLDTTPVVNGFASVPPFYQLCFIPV

Cytochrome P450 2C19 = Cytochrome P450 2C19 (Homo sapiens, UniProt P33261); test: Inhibition of CYP2C19 (unknown origin); type: ADME
Cytochrome P450 2C19, sequence (P33261 whole entry): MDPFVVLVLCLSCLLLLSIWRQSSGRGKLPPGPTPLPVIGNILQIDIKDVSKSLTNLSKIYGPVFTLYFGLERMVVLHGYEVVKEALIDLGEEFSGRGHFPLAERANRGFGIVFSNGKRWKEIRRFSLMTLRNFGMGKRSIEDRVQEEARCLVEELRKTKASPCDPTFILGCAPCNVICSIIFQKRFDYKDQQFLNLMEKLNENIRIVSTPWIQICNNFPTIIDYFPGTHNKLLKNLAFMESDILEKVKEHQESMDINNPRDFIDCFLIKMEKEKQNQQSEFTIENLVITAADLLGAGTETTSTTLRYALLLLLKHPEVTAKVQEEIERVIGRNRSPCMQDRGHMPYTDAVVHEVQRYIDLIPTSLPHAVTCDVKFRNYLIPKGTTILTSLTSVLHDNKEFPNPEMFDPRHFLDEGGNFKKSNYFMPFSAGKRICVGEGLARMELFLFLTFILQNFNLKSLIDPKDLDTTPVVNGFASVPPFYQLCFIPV

[11] = Mutagenicity in Salmonella typhimurium TA100 in absence of S9 fraction by mini-Ames test; type: toxicity; settings: salmonella enterica subsp. enterica serovar typhimurium
[12] = Mutagenicity in Salmonella typhimurium TA102 in absence of S9 fraction by mini-Ames test; type: toxicity; settings: salmonella enterica subsp. enterica serovar typhimurium
[13] = Mutagenicity in Salmonella typhimurium TA100 in presence of S9 fraction by mini-Ames test; type: toxicity, subcellular; settings: salmonella enterica subsp. enterica serovar typhimurium
[14] = Mutagenicity in Salmonella typhimurium TA102 in presence of S9 fraction by mini-Ames test; type: toxicity, subcellular; settings: salmonella enterica subsp. enterica serovar typhimurium
[15] = Acute toxicity in Sprague-Dawley rat assessed as death at 2 g/kg, po measured continuously for first 4 hrs followed by every 1 hr for next 24 hrs and subsequent 8 hrs interval for 7 days; type: organism-based; settings: in vivo, 2000 mg/kg
Outline: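 SD rats, 180–220 g, randomised, ten per group, food withheld overnight. Single oral dose of 2 g/kg suspended in 5% CMC; controls given vehicle only. Watched continuously for 4 h, hourly for the next 24 h, then every 8 h through day 7 for deaths or changes. Read-out is survivors/total at 7 days.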

[16] = Half life in Sprague-Dawley rat at 2.5 mg/kg, iv measured upto 24 hrs by HPLC analysis; type: ADME, organism-based; settings: in vivo
Outline: (§6)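 SD rats, 180–220 g; single intravenous dose 2.5 mg/kg or oral doses of 25, 50 or 200 mg/kg, n = 6, half of each sex. Serum sampling, acetonitrile deproteinisation and HPLC quantification followed the mouse procedure. Parameters derived from concentration–time data; F% obtained from the oral and IV exposures.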

[17] = Cmax in Sprague-Dawley rat at 2.5 mg/kg, iv measured upto 24 hrs by HPLC analysis; type: ADME, organism-based; set-up: dose 2.5 mg/kg, route intravenous; settings: in vivo; outline: as §6
[18] = AUC (0 to infinity) in Sprague-Dawley rat at 2.5 mg/kg, iv by HPLC analysis; type: ADME, organism-based; set-up: dose 2.5 mg/kg, route intravenous, time infinity; settings: in vivo; outline: as §6
[19] = Half life in Sprague-Dawley rat at 25 mg/kg, po measured upto 24 hrs by HPLC analysis; type: ADME, organism-based; settings: in vivo; outline: as §6
[20] = Half life in Sprague-Dawley rat at 50 mg/kg, po measured upto 24 hrs by HPLC analysis; type: ADME, organism-based; settings: in vivo; outline: as §6
[21] = Half life in Sprague-Dawley rat at 200 mg/kg, po measured upto 24 hrs by HPLC analysis; type: ADME, organism-based; settings: in vivo; outline: as §6
[22] = Tmax in Sprague-Dawley rat at 25 mg/kg, po measured upto 24 hrs by HPLC analysis; type: ADME, organism-based; settings: in vivo; outline: as §6
[23] = Tmax in Sprague-Dawley rat at 50 mg/kg, po measured upto 24 hrs by HPLC analysis; type: ADME, organism-based; settings: in vivo; outline: as §6
[24] = Tmax in Sprague-Dawley rat at 200 mg/kg, po measured upto 24 hrs by HPLC analysis; type: ADME, organism-based; settings: in vivo; outline: as §6
[25] = Cmax in Sprague-Dawley rat at 25 mg/kg, po measured upto 24 hrs by HPLC analysis; type: ADME, organism-based; set-up: dose 25 mg/kg, route oral; settings: in vivo; outline: as §6
[26] = Cmax in Sprague-Dawley rat at 50 mg/kg, po measured upto 24 hrs by HPLC analysis; type: ADME, organism-based; set-up: dose 50 mg/kg, route oral; settings: in vivo; outline: as §6
[27] = Cmax in Sprague-Dawley rat at 200 mg/kg, po measured upto 24 hrs by HPLC analysis; type: ADME, organism-based; set-up: dose 200 mg/kg, route oral; settings: in vivo; outline: as §6
[28] = AUC (0 to infinity) in Sprague-Dawley rat at 25 mg/kg, po by HPLC analysis; type: ADME, organism-based; set-up: dose 25 mg/kg, route oral, time infinity; settings: in vivo; outline: as §6
[29] = AUC (0 to infinity) in Sprague-Dawley rat at 50 mg/kg, po by HPLC analysis; type: ADME, organism-based; set-up: dose 50 mg/kg, time infinity, route oral; settings: in vivo; outline: as §6
[30] = AUC (0 to infinity) in Sprague-Dawley rat at 200 mg/kg, po by HPLC analysis; type: ADME, organism-based; set-up: dose 200 mg/kg, route oral, time infinity; settings: in vivo; outline: as §6
[31] = Oral bioavailability in Sprague-Dawley rat at 25 mg/kg measured upto 24 hrs by HPLC analysis; type: ADME, organism-based; settings: in vivo; outline: as §6
[32] = Oral bioavailability in Sprague-Dawley rat at 50 mg/kg measured upto 24 hrs by HPLC analysis; type: ADME, organism-based; settings: in vivo; outline: as §6
[33] = Oral bioavailability in Sprague-Dawley rat at 200 mg/kg measured upto 24 hrs by HPLC analysis; type: ADME, organism-based; settings: in vivo; outline: as §6
[34] = system: Mycobacterium tuberculosis; test: Antituberculosis activity against Mycobacterium tuberculosis H37Rv infected in BALB/C mouse assessed as reduction in log10CFU in lungs at 25 mg/kg, po administered once daily for 5 days per week for a total of 3 weeks started on day 10 post-infection; type: functional
Cytochrome P450 1A2 = target: T2, Cytochrome P450 1A2 (Homo sapiens, UniProt P05177); test: as §2; type: ADME
T2 sequence (P05177 whole entry): T1 sequence (P05177 whole entry)

Cytochrome P450 2D6 = Cytochrome P450 2D6 (Homo sapiens, UniProt P10635); test: as §3; type: ADME
Cytochrome P450 2D6, sequence (P10635 whole entry): as the sequence (P10635 whole entry) above

Cytochrome P450 3A4 = Cytochrome P450 3A4 (Homo sapiens, UniProt P08684); test: as §4; type: ADME
Cytochrome P450 3A4, sequence (P08684 whole entry): as the sequence (P08684 whole entry) above

Cytochrome P450 2C9 = Cytochrome P450 2C9 (Homo sapiens, UniProt P11712); test: as §5; type: ADME
Cytochrome P450 2C9, sequence (P11712 whole entry): as the sequence (P11712 whole entry) above

[35] = target: Voltage-gated inwardly rectifying potassium channel KCNH2 (Homo sapiens, UniProt Q12809); test: Inhibition of human ERG transfected in HEK293 cells by whole-cell patch clamp method; type: cell-based
Voltage-gated inwardly rectifying potassium channel KCNH2, sequence (Q12809 whole entry): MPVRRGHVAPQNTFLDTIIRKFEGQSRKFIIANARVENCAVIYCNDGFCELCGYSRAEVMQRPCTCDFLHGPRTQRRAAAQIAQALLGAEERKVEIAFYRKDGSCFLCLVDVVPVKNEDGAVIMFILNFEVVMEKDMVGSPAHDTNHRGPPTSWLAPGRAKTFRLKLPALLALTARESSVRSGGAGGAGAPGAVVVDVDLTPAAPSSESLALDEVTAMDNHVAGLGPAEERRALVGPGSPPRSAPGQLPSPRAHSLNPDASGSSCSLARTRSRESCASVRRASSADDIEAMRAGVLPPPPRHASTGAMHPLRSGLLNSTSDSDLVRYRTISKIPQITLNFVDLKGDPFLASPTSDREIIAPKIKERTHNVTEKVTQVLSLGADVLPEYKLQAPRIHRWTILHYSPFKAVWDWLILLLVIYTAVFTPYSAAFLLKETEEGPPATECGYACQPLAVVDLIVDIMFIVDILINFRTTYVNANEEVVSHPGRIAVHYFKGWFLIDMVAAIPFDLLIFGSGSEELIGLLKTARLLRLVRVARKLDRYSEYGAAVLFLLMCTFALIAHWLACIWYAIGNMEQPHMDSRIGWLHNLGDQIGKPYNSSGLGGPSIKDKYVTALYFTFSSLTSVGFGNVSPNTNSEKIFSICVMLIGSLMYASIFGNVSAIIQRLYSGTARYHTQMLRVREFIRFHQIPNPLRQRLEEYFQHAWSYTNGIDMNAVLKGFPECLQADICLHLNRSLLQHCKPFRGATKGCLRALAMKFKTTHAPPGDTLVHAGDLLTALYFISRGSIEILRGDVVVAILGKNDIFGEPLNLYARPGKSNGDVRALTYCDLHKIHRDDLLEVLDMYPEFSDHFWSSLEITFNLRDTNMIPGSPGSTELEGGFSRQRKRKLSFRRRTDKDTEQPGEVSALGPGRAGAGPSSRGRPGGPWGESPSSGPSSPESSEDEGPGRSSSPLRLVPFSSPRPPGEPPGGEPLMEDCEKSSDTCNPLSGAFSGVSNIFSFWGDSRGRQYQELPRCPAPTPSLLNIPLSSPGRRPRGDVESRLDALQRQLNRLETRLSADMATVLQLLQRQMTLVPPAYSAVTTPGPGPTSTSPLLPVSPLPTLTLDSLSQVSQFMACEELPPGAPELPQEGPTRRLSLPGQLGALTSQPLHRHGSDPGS

SMILES | MIC90 [1] [µg/mL] | CC50 [2] [µg/mL] | half-life [3] [h] | Tmax [4] [h] | Cmax [5] [ng/mL] | AUC(0-inf) [6] [ng·h/mL] | MRT [7] [h] | Activity [8] [log10CFU] | inhibition at 32 µg/mL [9] [%] | MIC [10] [µg/mL] | pIC50 (Cytochrome P450 2C19) | Activity [11] | Activity [12] | Activity [13] | Activity [14] | Activity [15] | half-life [16] [h] | Cmax [17] [ng/mL] | AUC(0-inf) [18] [ng·h/mL] | half-life [19] [h] | other results
CON=C1CCC(CN2CCN(c3nc(=O)c4cc(C(F)(F)F)cc([N+](=O)[O-])c4s3)CC2)CC1 (stereo not drawn) | < 0.016 | > 64 | 1.65 | 0.25 | 8570 | 27500 | 2.46 | 2.4 | 86 | > 32 | 5.11 | Non-Toxic | Non-Toxic | Non-Toxic | Non-Toxic | Non-Toxic | 1.77 | 2590 | 5720 | 3.2 | pIC50 (CYP1A2): < 5.00; pIC50 (CYP2D6): < 5.00; pIC50 (CYP3A4): < 5.00; pIC50 (CYP2C9): < 5.00; half-life [20]: 4.13 h; half-life [21]: 6.73 h; Tmax [22]: 1.25 h; Tmax [23]: 1.67 h; Tmax [24]: 2.83 h; Cmax [25]: 6230 ng/mL; Cmax [26]: 10100 ng/mL; Cmax [27]: 18200 ng/mL; AUC(0-inf) [28]: 26800 ng·h/mL; AUC(0-inf) [29]: 45900 ng·h/mL; AUC(0-inf) [30]: 128000 ng·h/mL; bioavailability [31]: 46.1%; bioavailability [32]: 40.4%; bioavailability [33]: 30.3%; Activity [34]: 4.04 log10CFU
O=c1nc(N2CCN(CC3CCCCC3)CC2)sc2c([N+](=O)[O-])cc(C(F)(F)F)cc12 [MACOZINONE] | < 0.016 | > 64 | 2.78 | 0.25 | 912 | 1660 | 3.17 | 2.65 | 78 | > 32 | 5.42 | Non-Toxic | Non-Toxic | Non-Toxic | Non-Toxic | Non-Toxic | 1.64 | 1440 | 1540 | 4.23 | pIC50 (Cytochrome P450 1A2): < 5.00; pIC50 (Cytochrome P450 2D6): < 5.00; pIC50 (Cytochrome P450 3A4): < 5.00; pIC50 (Cytochrome P450 2C9): < 5.00; pIC50 [35]: 3.99; half-life [20]: 4.86 h; half-life [21]: 5.76 h; Tmax [22]: 0.91 h; Tmax [23]: 1.33 h; Tmax [24]: 2.5 h; Cmax [25]: 463 ng/mL; Cmax [26]: 694 ng/mL; Cmax [27]: 804 ng/mL; AUC(0-inf) [28]: 1600 ng·h/mL; AUC(0-inf) [29]: 3120 ng·h/mL; AUC(0-inf) [30]: 4720 ng·h/mL; bioavailability [31]: 10.7%; bioavailability [32]: 10.2%; bioavailability [33]: 3.82%
